Hits are enriched below; roughly 4.6% of the tested compounds scored in any of these assays.
TAAR1 antag: antagonists of human TAAR1 | Q96RJ0 | hit rate 1.5% among 360,000 | CHO RD-HGA16 TAAR1, Fluo-8 calcium fluorescence, antagonist | inhibition, % at 3 µM;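 active = inhibition above a per-plate cutoff, the mean inhibition of test compounds on that plate plus 3 SD, cut at about 49% in these data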
Target sequence (Q96RJ0 whole entry, looked up): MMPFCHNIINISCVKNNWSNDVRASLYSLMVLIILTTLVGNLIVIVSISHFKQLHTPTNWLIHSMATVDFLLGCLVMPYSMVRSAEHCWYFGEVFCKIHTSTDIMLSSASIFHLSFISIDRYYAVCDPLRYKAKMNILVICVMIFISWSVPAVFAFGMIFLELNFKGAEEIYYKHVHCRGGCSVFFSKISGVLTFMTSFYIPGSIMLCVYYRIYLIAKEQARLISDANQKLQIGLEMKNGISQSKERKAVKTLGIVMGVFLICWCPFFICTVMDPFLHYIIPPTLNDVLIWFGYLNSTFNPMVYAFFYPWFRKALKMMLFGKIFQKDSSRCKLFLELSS
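Test system: RD-HGA16 CHO cells with stable hTAAR1 and Gα16 / Probe or stimulus: EC80 β-phenethylamine stimulus / Times: seeding 17-24 h prior, 75-min 37 °C, 30-min RT dye loading / Detection: Fluo-8 calcium-sensitive fluorescence / Read-out basis: % inhibition scaled between DMSO and EC80 PEA controls / Repeats: singlicate, one well per test compound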
GPR7 antag: blocks human GPR7 receptor signaling. hit rate 1.1% among 290,000. inhibition, % at 4.4 µM. AID 1861. GPR7-expressing cells, fluorescence antagonist assay; in the data active = inhibition above about 16%, passing the limit was not always enough;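 note: cells stimulated with the agonist NPW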
TAAR1 agonist: agonists of human TAAR1; hit rate 0.99% among 360,000; activation, % at 3 µM; CHO RD-HGA16 TAAR1, Fluo-8 calcium fluorescence; vehicle wells 0%, saturating PEA agonist 100%;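 active = activation above the mean activation of all test compounds in the run plus 3 SD, cut at about 38% in these data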
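Signal – calcium-sensitive Fluo-8 signal, excitation 470-495, emission 515-575 nm · System – RD-HGA16 (CHO) cells co-expressing Gα16 and hTAAR1 · Incubation – 17-24 h seeding, 75 min 37 °C dye, 30 min RT · Compound dosing – 3 µM single concentration · Repeats – no replicates (n 1)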
OX1R antag-1: antagonists of human orexin 1 receptor (OX1R) | O43613 | inhibition, % at 6.6 µM | AID 485270 | OX1R-expressing cells, FRET antagonist read-out | hit rate 1.8% among 330,000; in the data active = inhibition mostly above about 38%, no sharp cut-off; inactive = mostly below about 40%
OX1R antag-2: blocks the human orexin 1 receptor. CHO/OX1R cells, Fluo-8 calcium fluorescence, orexin A. hit rate 0.43% among 330,000. inhibition, % at 5 µM. O43613. AID 434989;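 active = inhibition above its plate's threshold, mean inhibition of all tested compounds on the plate plus 3 SD, cut at about 37% in these data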
CHO parental Ca: counter-screen for OX1R antagonists: effect in parental CHO cells; parental CHO-K1, ATP-induced calcium, Fluo-8 fluorescence; inhibition, % at 5.6 µM; hit rate 0.63% among 330,000; AID 463079;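 active = inhibition above that plate's mean sample inhibition plus 3 SD, cut at about 26% in these data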
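Measured by: calcium-sensitive Fluo-8 fluorescence / Test system: CHO parental line / Controls: ATP-challenged DMSO wells low, unchallenged DMSO wells high / Measure: % inhibition / Compound: single nominal dose of 5.6 µM per compound / Replicates: single well per compound, no replicates / Reagent: ATP as calcium-mobilizing challenge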
TAAR1 ag confirm: human TAAR1 agonism, confirmed; shares compounds with TAAR1 agonist; CHO RD-HGA16 TAAR1, Fluo-8 calcium fluorescence; scaled: DMSO 0%, maximal phenethylamine 100%; activation, % at 3 µM; hit rate 82% among 2,400;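 active = activation above a cutoff set at the run's mean compound activation plus 3 SD, cut at about 39% in these data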
Ga16 nonsel ag: nonselective agonist in parental cells, TAAR1 agonist counter-screen | shares compounds with TAAR1 agonist | CHO-Ga16 parental, Fluo-8 calcium fluorescence; normalized to maximal ATP response, DMSO zero | activation, % at 3 µM | hit rate 50% among 2,400;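 active = activation above the run cutoff, the mean activation over all tested wells plus 3 SD, cut at about 12% in these data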
TAAR1 desens: counter-screen for human TAAR1 agonists: agonists that desensitize TAAR1 | shares compounds with TAAR1 agonist | CHO RD-HGA16 hTAAR1, Fluo-8 calcium, beta-PEA response inhibition | inhibition, % at 3 µM | hit rate 46% among 2,400;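 active = inhibition above the run cutoff, the mean inhibition of all test compounds plus 3 SD, cut at about 49% in these data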;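 note: beta-PEA stimulus applied at its EC80; loss of beta-PEA calcium signal after compound pretreatment read as receptor desensitization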
Ga16 antag count: counter-screen for TAAR1 agonists: nonselective Ga16 antagonists; shares compounds with TAAR1 agonist; CHO-Ga16 ATP-induced calcium, Fluo-8 fluorescence; inhibition, % at 3 µM; hit rate 39% among 2,400; AID 651952;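 active = inhibition above the plate's mean compound inhibition plus 3 SD, computed per plate, cut at about 22% in these data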
Hits are given with their value; 0 = inactive; - = no result shown.

SMILES	TAAR1 antag	GPR7 antag	TAAR1 agonist	OX1R antag-1	OX1R antag-2	CHO parental Ca	TAAR1 ag confirm	Ga16 nonsel ag	TAAR1 desens	Ga16 antag count
CC(=O)Nc1ccc(NC(=O)C2CCCN2C(=O)NCc2ccccc2)cc1 (centres undefined)	0	0	0	0	0	0	-	-	-	-
CN1CCN(C(c2ccc(C(F)(F)F)cc2)c2ccc3cccnc3c2O)CC1 (centres undefined)	0	0	102	0	0	0	129	94	63	0
CCOC(=O)C(NCCc1ccccc1F)(NC(=O)CC)C(F)(F)F (centres undefined)	-	0	-	0	0	0	-	0	-	0
Cc1ccc(Nc2nc(N)nc(CN3CCc4ccccc4C3)n2)cc1	0	0	52.1	0	0	0	68.7	0	0	0
C/C(=N\NC(=O)c1nnn(-c2nonc2N)c1-c1ccc2c(c1)OCO2)c1cccs1	95.8	0	144.3	0	0	0	126.9	100.9	90.5	60.7
CN(c1cccc(NC(=O)Nc2cccc(Cl)c2)c1)S(C)(=O)=O	0	0	43	98	72	73	0	0	0	29
Cc1nc(N2CCN(Cc3ccccc3)CC2)nc2c1C(=O)CC(C)C2 (centres undefined)	0	0	0	0	0	0	-	-	-	-
CC(C)C[C@H]1CN=C(Nc2ccccc2)N1CCc1ccc(F)cc1	104	-	119	0	75	57	127	80	102	72
O=[N+]([O-])c1ccc(S(=O)(=O)NNC(=S)NCCc2ccccc2)cc1	0	0	52	0	0	0	56	0	0	0
Cc1nnsc1SC(C)C(=O)O (centres undefined)	0	0	0	0	0	0	-	-	-	-
O=C(Nc1ccc(OCC(F)(F)C(F)F)c(C(F)(F)F)c1)c1ccccc1	0	0	0	0	0	0	-	-	-	-
COc1cc(O)c2c(=O)c3c(O)ccc(O)c3oc2c1	0	-	0	0	0	0	-	-	-	-
CCOc1ccc(-c2csc(NC(=O)CSCC(=O)O)n2)c2ccccc12	0	0	0	0	0	0	-	-	-	-
CCOC(=O)C(NCCc1ccccc1)(NC(=O)CC)C(F)(F)F (centres undefined)	51.6	0	94.2	0	0	0	97.8	0	80.0	0
CCOc1ccc2[nH]c(O)c(NC(C)=O)c2c1	0	0	0	0	0	0	-	-	-	-
O=C(O)C1CC(=O)N(CCc2ccccc2)C1 (centres undefined)	0	0	44	0	0	0	72	0	0	0
CC1CCCN(S(=O)(=O)c2ccc3c(c2)c(=O)nc2ccc(Cl)cn23)C1 (centres undefined)	0	0	0	0	0	0	-	-	-	-
CC(=O)c1cccc(OCC(O)CNCCc2ccc(Cl)cc2)c1 (centres undefined)	-	0	-	0	0	0	-	0	-	0
CCc1ccc(C(=O)/C=C/c2cnn(C)c2C)s1	0	0	0	0	0	0	-	-	-	-
Clc1cccc(Cl)c1CSc1nnc(-c2ccncc2)s1	79	0	117	0	0	0	128	117	100	75
O=C(CCCC(=O)N1CCN(c2ccc([N+](=O)[O-])cc2)CC1)c1ccccc1	0	0	0	0	0	0	-	-	-	-
Cc1cc(/C=C(\C#N)C(N)=O)c(C)n1-c1ccc(N2CCOCC2)c([N+](=O)[O-])c1	0	0	91	0	0	0	114	53	73	29
CCOC(=O)CSc1c(-c2ccc(Cl)cc2)[nH]c2ccccc12	0	0	0	0	0	0	-	-	-	-
OC(CNCCc1ccc(Cl)cc1)COCc1ccco1 (centres undefined)	0	0	56.0	0	0	0	67.1	0	0	0
